Test results reported in PMC3313018 (Cancer Chemotherapy and Pharmacology, 2011).
Entries after “also recorded” stand apart in the source; their conditions may differ. Like-named read-outs stand apart in the source and are kept apart here. Marks after values point to notes of the source that are not given here.

Tests used:
[1] = tested on: mTOR; conditions: in vitro ref 8; cited from earlier work
[2] = tested on: non-Japanese patients with refractory or advanced solid cancer; conditions: cited from earlier work; for Maximum tolerated dose (MTD): non-Japanese patients ref 10–13
[3] = tested on: Japanese patients with advanced solid tumors; assay: Phase I safety and tolerability: DLTs and adverse events; format: in vivo; conditions: for DLTs / n/N, No. of patients with DLT/No. of patients at the dose level: Cycle 1
Outline: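 Open-label, single-centre 3+3 escalation, 20 then 40 mg orally (single dose Day 1, then daily 5 days/week from Day 8). DLT window was the first 28-day cycle, counting drug-related Grade 4 neutropenia >5 days, febrile (>38.5°C) Grade 3–4 neutropenia, Grade 4 thrombocytopenia, and Grade 3–4 non-haematologic toxicity with exceptions. Adverse events graded by CTCAE v3.0 over all cycles. Dose intensity <75% excluded from DLT evaluation.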

[4] = tested on: sarcoma; conditions: Phase III sarcoma maintenance study, P = 0.0001, stratified log-rank ref 24; cited from earlier work
[5] = tested on: metastatic or locally advanced solid tumors; assay: Antitumor activity by RECIST version 1.0; format: in vivo, Japanese patients
Outline: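 Exploratory tumour assessment by RECIST v1.0 in refractory metastatic or locally advanced solid tumours. Oral 20 or 40 mg: single dose Day 1, washout ≥6 days, then once daily 5 days on/2 days off on Days 8–28 as inpatients. Later 21-day cycles at 5 days a week until progression or unacceptable toxicity.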

[6] = tested on: human tumor cell lines; conditions: in vitro ref 8; cited from earlier work
[7] = Whole blood and plasma pharmacokinetics; format: in vivo, Japanese patients
Outline: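 Cycle 1, oral 20 or 40 mg. Whole blood and plasma sampled predose and 0.5–168 h after the Day 1 dose, predose on Days 15, 18, 22 and 23, and predose to 24 h on Day 26; assayed by HPLC-MS/MS. Tmax, Cmax and Ctrough taken by inspection. […] Accumulation (Day 26/Day 1) from a linear mixed effects model on ln values.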

[8] = All patients (n = 13), all cycles
[9] = all patients (n = 13), all cycles

## CO[C@H]1C[C@@H]2CC[C@@H](C)[C@@](O)(O2)C(=O)C(=O)N2CCCC[C@H]2C(=O)O[C@H]([C@H](C)C[C@@H]2CC[C@@H](OP(C)(C)=O)[C@H](OC)C2)CC(=O)[C@H](C)/C=C(\C)[C@@H](O)[C@@H](OC)C(=O)[C@H](C)C[C@H](C)/C=C/C=C/C=C/1C [ridaforolimus, Ridaforolimus]
[1]
  Effect on mTOR activity, in words: inhibited mTOR activity
[2]; 40 mg daily, five times a week, non-Japanese patients ref 17
  DLTs: stomatitis and fatigue
[2]; daily regimen
  Maximum tolerated dose (MTD): 10 mg
[2]; once daily, five-times-a-week regimen
  Maximum tolerated dose (MTD): 40 mg
[3]; 20 mg (n = 7), all cycles
  Anorexia, drug-related adverse event, Grades 1–2, no. of patients: 2
  Constipation, drug-related adverse event, Grades 1–2, no. of patients: 3
  Fatigue, drug-related adverse event, Grades 1–2, no. of patients: 1
  Hypercholesterolemia, drug-related adverse event, Grades 1–2, no. of patients: 3
  Hyperglycemia, drug-related adverse event, Grades 1–2, no. of patients: 2
  Hypertriglyceridemia, drug-related adverse event, Grades 1–2, no. of patients: 5
  Hypoalbuminemia, drug-related adverse event, Grades 1–2, no. of patients: 2
  Interstitial pneumonitis, drug-related adverse event, Grades 1–2, no. of patients: 1
  Interstitial pneumonitis, drug-related adverse event, Grades 3–4, no. of patients: 0
  Leukopenia, drug-related adverse event, Grades 1–2, no. of patients: 1
  Leukopenia, drug-related adverse event, Grades 3–4, no. of patients: 1
  Neutropenia, drug-related adverse event, Grades 1–2, no. of patients: 1
  Neutropenia, drug-related adverse event, Grades 3–4, no. of patients: 2
  Proteinuria, drug-related adverse event, Grades 1–2, no. of patients: 3
  Stomatitis, drug-related adverse event, Grades 3–4, no. of patients: 1
  Thrombocytopenia, drug-related adverse event, Grades 1–2, no. of patients: 2
[3]; 40 mg (n = 6), all cycles
  Anemia, drug-related adverse event, Grades 1–2, no. of patients: 3
  Anemia, drug-related adverse event, Grades 3–4, no. of patients: 3
  Anorexia, drug-related adverse event, Grades 1–2, no. of patients: 2
  Anorexia, drug-related adverse event, Grades 3–4, no. of patients: 1
  Constipation, drug-related adverse event, Grades 1–2, no. of patients: 1
  Fatigue, drug-related adverse event, Grades 1–2, no. of patients: 3
  Hypercholesterolemia, drug-related adverse event, Grades 1–2, no. of patients: 3
  Hyperglycemia, drug-related adverse event, Grades 1–2, no. of patients: 2
  Hyperglycemia, drug-related adverse event, Grades 3–4, no. of patients: 1
  Hypertriglyceridemia, drug-related adverse event, Grades 1–2, no. of patients: 4
  Hypoalbuminemia, drug-related adverse event, Grades 1–2, no. of patients: 3
  Interstitial pneumonitis, drug-related adverse event, Grades 1–2, no. of patients: 3
  Interstitial pneumonitis, drug-related adverse event, Grades 3–4, no. of patients: 0
  Leukopenia, drug-related adverse event, Grades 1–2, no. of patients: 2
  Loss of body weight, drug-related adverse event, Grades 1–2, no. of patients: 4
  Neutropenia, drug-related adverse event, Grades 1–2, no. of patients: 1
  Proteinuria, drug-related adverse event, Grades 1–2, no. of patients: 3
  Rash, drug-related adverse event, Grades 1–2, no. of patients: 2
  Rash, drug-related adverse event, Grades 3–4, no. of patients: 1
  Stomatitis, drug-related adverse event, Grades 1–2, no. of patients: 6
  Thrombocytopenia, drug-related adverse event, Grades 1–2, no. of patients: 3
[3]; 13 patients
  Median time until the onset of stomatitis: 11 days
  Number of patients who discontinued treatment because of adverse events: Six patients
[3]; 13 patients enrolled
  Number of patients with stomatitis: 13
[3]; 13 patients, 20 and 40 mg
  Number of patients with grade 1 drug-induced interstitial pneumonitis: Four patients
[3]; 20 and 40 mg, first cycle
  Number of patients with dose-limiting toxicities: Two patients
[3]; [8]
  Anemia, drug-related adverse event, Grades 3–4, no. of patients: 4
  Anorexia, drug-related adverse event, Grades 1–2, no. of patients: 4
  Anorexia, drug-related adverse event, Grades 3–4, no. of patients: 1
  Constipation, drug-related adverse event, Grades 1–2, no. of patients: 4
  Fatigue, drug-related adverse event, Grades 1–2, no. of patients: 4
  Hypercholesterolemia, drug-related adverse event, Grades 1–2, no. of patients: 6
  Hyperglycemia, drug-related adverse event, Grades 1–2, no. of patients: 4
  Hyperglycemia, drug-related adverse event, Grades 3–4, no. of patients: 1
  Hypertriglyceridemia, drug-related adverse event, Grades 1–2, no. of patients: 9
  Hypoalbuminemia, drug-related adverse event, Grades 1–2, no. of patients: 5
  Interstitial pneumonitis, drug-related adverse event, Grades 1–2, no. of patients: 4
  Interstitial pneumonitis, drug-related adverse event, Grades 3–4, no. of patients: 0
  Leukopenia, drug-related adverse event, Grades 1–2, no. of patients: 3
  Leukopenia, drug-related adverse event, Grades 3–4, no. of patients: 1
  Loss of body weight, drug-related adverse event, Grades 1–2, no. of patients: 4
  Neutropenia, drug-related adverse event, Grades 1–2, no. of patients: 2
  Neutropenia, drug-related adverse event, Grades 3–4, no. of patients: 2
  Proteinuria, drug-related adverse event, Grades 1–2, no. of patients: 6
  Rash, drug-related adverse event, Grades 3–4, no. of patients: 1
  Stomatitis, drug-related adverse event, Grades 3–4, no. of patients: 1
  Thrombocytopenia, drug-related adverse event, Grades 1–2, no. of patients: 5
[3]; Grade 3 anorexia, 40 mg
  Time to onset of DLT: 23 days
[3]; Grade 3 stomatitis, 20 mg
  Time to onset of DLT: 8 days
[3]; Grade 3 vomiting, 40 mg
  Time to onset of DLT: 23 days
[3]; Level 1, 20 mg
  DLTs: Grade 3 stomatitis
  n/N, No. of patients with DLT/No. of patients at the dose level: 1/6^b
[3]; Level 2, 40 mg
  DLTs: Grade 3 anorexia; also recorded: Grade 3 vomiting
  n/N, No. of patients with DLT/No. of patients at the dose level: 1/6
[3]; [9]
  Incidence of hypercholesterolemia related to treatment: 46.2%
  Incidence of hypertriglyceridemia related to treatment: 69.2%
  Incidence of leucopenia: 30.8%
  Incidence of neutropenia: 30.8%
  Incidence of proteinuria related to treatment: 46.2%
  Incidence of skin rash related to treatment: 61.5%
  Incidence of stomatitis related to treatment: 100%
  Incidence of thrombocytopenia: 38.5%
[3]; dose level 2 (40 mg)
  Patients requiring a dose reduction: None
[3]; eight patients with other cancer types
  Interstitial pneumonitis among patients with other cancer types: three cases occurred among eight patients
[3]; five patients with NSCLC
  Interstitial pneumonitis among NSCLC patients: one of these five NSCLC patients
[3]; four patients
  Time of occurrence of interstitial pneumonitis after the start of treatment: 2–5 months
[3]; oral, once daily 5 days a week
  Tolerability, in words: well tolerated up to a dose of 40 mg
[4]
  Hazard ratio for progression-free survival vs placebo: 0.72
[5]; 13 patients, NSCLC and angiosarcoma
  Number of patients achieving a partial response: Two patients
[5]; 13 patients, one thymic cancer, four soft tissue sarcomas
  Number of patients with stable disease for ≥16 weeks: five patients
[5]; Patient 1, Osteosarcoma, 20 mg
  Duration of stable disease: 3.7 weeks
[5]; Patient 3, Thymic cancer, 20 mg
  Duration of stable disease: 16.3 weeks
[5]; Patient 5, Liposarcoma, 20 mg
  Duration of stable disease: 16.1 weeks
[5]; Patient 6, NSCLC (adenocarcinoma), 20 mg
  Duration of stable disease: 4.0 weeks
[5]; Patient 7, NSCLC (adenocarcinoma), 20 mg
  Duration of stable disease: 4.0 weeks
[5]; Patient 8, Osteosarcoma, 40 mg
  Duration of stable disease: 4.0 weeks
[5]; Patient 9, Liposarcoma, 40 mg
  Duration of stable disease: 17.3 weeks
[5]; Patient 10, Leiomyosarcoma, 40 mg
  Duration of stable disease: 16.3 weeks
[5]; Patient 11, Leiomyosarcoma, 40 mg
  Duration of stable disease: 17.1 weeks
[5]; Patient 13, Day 28, baseline 42 mm
  Longest tumor diameter on CT: 21 mm
[5]; both patients with partial response
  Time until the response: 28 days
[6]
  Antiproliferative activity, in words: antiproliferative activity against a broad range of human tumor cell lines
[7]; Day 1, after administration of 20 mg
  Time whole blood concentration was below the quantitation limit (<0.2 ng/mL): 2 to 4 h
[7]; Day 1, after administration of 40 mg
  Time whole blood concentration was below the quantitation limit (<0.2 ng/mL): 1 to 2 h
[7]; once daily, 5 days a week
  Time for mean whole blood C trough to reach steady state: about 1 week
[7]; plasma vs whole blood concentration
  Blood-to-plasma ratio, in words: high blood-to-plasma ratio
[7]; whole blood
  Accumulation from Day 1 to Day 26 (AUC0–24 h, C max, C trough), in words: moderate accumulation
[7]; whole blood, 20 mg
  Accumulation ratio (Day 26/Day 1) AUC0–24 h, geometric mean ratio (90% confidence interval): 1.51 (1.14, 2.01)
  Accumulation ratio (Day 26/Day 1) C max, geometric mean ratio (90% confidence interval): 1.37 (0.959, 1.97)
  Accumulation ratio (Day 26/Day 1) C trough, geometric mean ratio (90% confidence interval): 2.02 (1.61, 2.52)
[7]; whole blood, 40 mg
  Accumulation ratio (Day 26/Day 1) AUC0–24 h, geometric mean ratio (90% confidence interval): 1.44 (1.05, 1.99)
  Accumulation ratio (Day 26/Day 1) C max, geometric mean ratio (90% confidence interval): 1.01 (0.674, 1.50)
  Accumulation ratio (Day 26/Day 1) C trough, geometric mean ratio (90% confidence interval): 1.76 (1.37, 2.25)
[7]; whole blood, Day 1, 20 and 40 mg
  Lag time for systemic absorption: 1 to 4 h
[7]; whole blood, Days 1 and 26
  Time at which C max was reached: approximately 4 h
